# How the values were obtained:
# SK-OV-3 = experiment: Cytotoxicity against human SKOV3 cells by MTT assay; assay type: functional; details: for EC50: Homo sapiens, SK-OV-3, read-out: ED50 (the source's name)
# How it was run: (§1)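 Human solid tumour lines tested at the Purdue Cancer Center cell culture laboratory using a standard MTT viability method, with adriamycin run as the control substance.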
# A498 = experiment: Cytotoxicity against human A498 cells by MTT assay; assay type: functional; details: for EC50: Homo sapiens, A498, read-out: ED50 (the source's name); how it was run: as §1
# A-431 = experiment: Cytotoxicity against human A431 cells by MTT assay; assay type: functional; details: for EC50: Homo sapiens, A-431, read-out: ED50 (the source's name); how it was run: as §1
# A549 = experiment: Cytotoxicity against human A549 cells by MTT assay; assay type: functional; details: for EC50: Homo sapiens, A549, read-out: ED50 (the source's name); how it was run: as §1
# HT-29 = experiment: Cytotoxicity against human HT-29 cells by MTT assay; assay type: functional; details: for EC50: Homo sapiens, HT-29, read-out: ED50 (the source's name); how it was run: as §1
# MCF7 = experiment: Cytotoxicity against human MCF7 cells by MTT assay; assay type: functional; details: for EC50: Homo sapiens, MCF7, read-out: ED50 (the source's name); how it was run: as §1
# PC-3 = experiment: Cytotoxicity against human PC3 cells by MTT assay; assay type: functional; details: for EC50: Homo sapiens, PC-3, read-out: ED50 (the source's name); how it was run: as §1
# SK-MEL-5 = experiment: Cytotoxicity against human SK-MEL-5 cells by MTT assay; assay type: functional; details: for EC50: Homo sapiens, SK-MEL-5, read-out: ED50 (the source's name); how it was run: as §1
# [1] = Inhibition of bovine brain tubulin polymerization by turbidity assay; set-up: species or system Bos taurus
# How it was run: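 Microtubule protein isolated from bovine brain, 1 mg/ml, with 1 mM GTP and graded inhibitor concentrations. Turbidity increase read at 340 nm over 30 min at 37°. Positive control contained MTP plus GTP; negative control contained MTP only.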
# [2] = Inhibition of bovine brain tubulin polymerization by sedimentation assay; set-up: species or system Bos taurus
# How it was run: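 Microtubule protein from bovine brain (1 mg/ml) with 1 mM GTP and varying inhibitor levels, incubated 30 min at 37°. Microtubules pelleted at 100,000 g for 5 min. Supernatant protein measured by BCA. Sedimented protein calculated relative to the positive control (MTP+GTP) and negative control (MTP alone).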
SMILES,IC50 [1],IC50 [2],EC50 (SK-OV-3),EC50 (A498),EC50 (A-431),EC50 (A549),EC50 (HT-29),EC50 (MCF7),EC50 (PC-3),EC50 (SK-MEL-5),ED50 (SK-OV-3),ED50 (A498),ED50 (A-431),ED50 (A549),ED50 (HT-29),ED50 (MCF7),ED50 (PC-3),ED50 (SK-MEL-5)
COc1cccc2c1C(=O)c1c(O)c3c(c(O)c1C2=O)C[C@@](O)(C(=O)CO)C[C@@H]3O[C@H]1C[C@H](N)[C@H](O)[C@H](C)O1 [DOXORUBICIN],–,–,0.0025 µg/mL,0.0032 µg/mL,0.012 µg/mL,–,–,0.02 µg/mL,0.01 µg/mL,–,–,–,–,3.1 ×10⁻⁴ ug/ml,5.6 ×10⁻⁴ ug/ml,–,–,2.8 ×10⁻⁴ ug/ml
COc1cc([C@@H]2c3cc4c(cc3[C@H](O)[C@H]3COC(=O)[C@H]23)OCO4)cc(OC)c1OC [PODOFILOX],600 nM,1000 nM,–,–,–,–,–,–,–,–,4.2 ×10⁻⁵ ug/ml,3.4 ×10⁻⁷ ug/ml,1.1 ×10⁻⁶ ug/ml,7.7 ×10⁻⁸ ug/ml,4.7 ×10⁻⁸ ug/ml,1.1 ×10⁻⁶ ug/ml,1.2 ×10⁻⁷ ug/ml,4.1 ×10⁻⁸ ug/ml

# Now from value to molecule, other results behind:
IC50 [1],IC50 [2],SMILES,EC50 (SK-OV-3),EC50 (A498),EC50 (A-431),EC50 (A549),EC50 (HT-29),EC50 (MCF7),EC50 (PC-3),EC50 (SK-MEL-5),ED50 (SK-OV-3),ED50 (A498),ED50 (A-431),ED50 (A549),ED50 (HT-29),ED50 (MCF7),ED50 (PC-3),ED50 (SK-MEL-5)
5000 nM,20000 nM,COc1cc(-c2c3c(cc4cc5c(cc24)OCO5)COC3=O)cc2c1OCO2,0.0067 µg/mL,0.078 µg/mL,0.18 µg/mL,0.049 µg/mL,0.29 µg/mL,9.7 µg/mL,0.15 µg/mL,0.0035 µg/mL,–,–,–,–,–,–,–,–
40000 nM,45000 nM,COc1cc([C@@H]2c3cc4c(cc3C[C@H]3COC(=O)[C@H]32)OCO4)cc2c1OCO2,0.832 µg/mL,0.76 µg/mL,0.96 µg/mL,0.46 µg/mL,0.1 µg/mL,4.1 µg/mL,3.1 µg/mL,0.77 µg/mL,–,–,–,–,–,–,–,–
800 nM,1000 nM,COc1cc([C@@H]2c3cc4c(cc3C[C@H]3COC(=O)[C@@H]32)OCO4)cc2c1OCO2 [AUSTROBAILIGNAN 1],–,–,–,–,–,–,–,–,2.7 ×10⁻⁶ ug/ml,3.2 ×10⁻⁶ ug/ml,3.6 ×10⁻⁶ ug/ml,3.9 ×10⁻⁶ ug/ml,3.7 ×10⁻⁶ ug/ml,5.2 ×10⁻⁵ ug/ml,3.3 ×10⁻⁶ ug/ml,3 ×10⁻⁷ ug/ml
